Active and inactive are the calls of the source. No cut-off for these calls is given here.

The values below come from ChEMBL document CHEMBL5214961, “Novel Allosteric Inhibitor-Derived AKT Proteolysis Targeting Chimeras (PROTACs) Enable Potent and Selective AKT Degradation in KRAS/BRAF Mutant Cells” (J Med Chem, 2022).

For data set [1], the target named is T1, RAC-beta serine/threonine-protein kinase (Homo sapiens, UniProt P31751). As to the kind of experiment: Induction of AKT2 degradation in human SW620 cells assessed as reduction in total AKT level at 1 uM measured after 18 hrs by TMT-MS analysis. The data set is classed as cell-based. Summed up:
(§1)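 SW620 cells treated at 1 μM for 18 h, two biological replicates per condition. Lysates in 8 M urea were reduced with DTT, alkylated with iodoacetamide, digested with trypsin, labeled with TMT, split into 22 fractions and analyzed by nanoLC-MS/MS on a Q-Exactive HF-X. Output is log2 fold change against p value.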

For data set [2], the target named is T2, RAC-alpha serine/threonine-protein kinase (Homo sapiens, UniProt P31749). As to the kind of experiment: Induction of AKT degradation in MS21-resistant human PANC-1 cells harboring […] mutant assessed as reduction in total AKT level at 100 nM incubated for 24 hrs by Western blot analysis relative to control. The data set is classed as cell-based. Details: scale not given: the % may be the effect or the level left. Summed up:
(§2)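 Dose-response in DMEM/10% FBS culture: compound at the indicated concentrations, up to 10 μM, for 24 h. Total AKT read by western blot of urea/SDS lysates with β-actin loading control; in SW620 a DC50 was fitted from the concentration-response blot data.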
(In western blotting, separated proteins are transferred to a membrane and probed.)
Target sequence in this assay (P31749 whole entry): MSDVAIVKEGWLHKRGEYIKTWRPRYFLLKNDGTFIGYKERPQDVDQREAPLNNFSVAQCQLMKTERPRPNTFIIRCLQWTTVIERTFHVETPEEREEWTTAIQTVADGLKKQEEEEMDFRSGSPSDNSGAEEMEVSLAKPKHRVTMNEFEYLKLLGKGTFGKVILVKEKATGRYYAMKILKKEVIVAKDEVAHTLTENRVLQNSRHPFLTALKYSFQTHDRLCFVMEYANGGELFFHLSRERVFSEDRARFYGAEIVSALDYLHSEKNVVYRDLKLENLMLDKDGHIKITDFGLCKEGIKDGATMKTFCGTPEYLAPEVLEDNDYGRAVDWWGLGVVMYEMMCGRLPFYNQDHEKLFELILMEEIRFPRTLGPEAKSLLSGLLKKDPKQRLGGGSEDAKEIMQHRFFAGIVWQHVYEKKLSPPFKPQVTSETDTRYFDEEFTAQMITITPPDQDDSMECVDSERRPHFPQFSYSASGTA

In data set [3] the target is Proline-rich AKT1 substrate 1 (Homo sapiens) (UniProt Q96B36). As to the kind of experiment: Inhibition of PRAS40 phosphorylation in human SW620 cells at 1 uM measured after 18 hrs by TMT-MS analysis. The data set is classed as cell-based.
In data set [4] the target is T2, RAC-alpha serine/threonine-protein kinase. As to the kind of experiment: Induction of AKT degradation in MS-21 resistant human SW620 cells harboring KRAS-mutant assessed as reduction in total Akt level at 1 uM incubated for 24 hrs by Western blot analysis. The data set is classed as cell-based. Summed up: (§3)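 Cells grown in DMEM with 10% FBS at 37 °C, 5% CO2, then exposed to compound at 1 μM for 24 h. Lysates made in 2X urea/SDS sample buffer, run on 4–12% Bis-Tris gels, transferred to PVDF, probed for total AKT overnight at 4 °C; HRP/chemiluminescence detection with β-actin as loading control.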
Target sequence in this assay (P31749 whole entry): as above

Data set [5] shares this target. As to the kind of experiment: Induction of AKT degradation in MS21-resistant human SW620 cells harboring KRAS/BRAF mutant assessed as reduction in total AKT level at 100 nM incubated for 24 hrs by Western blot analysis relative to control. Details: scale not given: the % may be the effect or the level left. It counts as cell-based. Summed up: as §2
Target sequence in this assay (P31749 whole entry): as above
A short description of data set [6]: Toxicity in Swiss albino mouse assessed as clinical signs at 75 mg/kg, ip administered as single dose and measured for 12 hrs. The data set is classed as organism-based. The conditions noted are these: in vivo. Put shortly:
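Male Swiss albino mice given a single 75 mg/kg IP dose in 5% NMP/5% Solutol HS-15/90% saline; watched for clinical signs across a 12 h pharmacokinetic sampling period.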

The target of data set [7] is T2, RAC-alpha serine/threonine-protein kinase. As to the kind of experiment: Induction of AKT1 degradation in human SW620 cells at 0.01 to 10 uM incubated for 24 hrs by Western blot analysis. It counts as cell-based. The conditions noted are these: dose 0.01-10 µM.
Target sequence in this assay (P31749 whole entry): as above
Data set [8] can be described thus: Plasma concentration in Swiss albino mouse at 75 mg/kg, ip administered as single dose and measured for 12 hrs by LC-MS/MS analysis. The data set is classed as ADME, organism-based. Summed up:
(§4)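 Single IP dose of 75 mg/kg to male Swiss albino mice (six dosed); compound as HCl salt in 5% v/v NMP, 5% v/v Solutol HS-15, 90% v/v normal saline. About 60 μL plasma taken from three mice at 0.5, 1, 2, 4, 8 and 12 h; LC-MS/MS quantitation (LLOQ 1.02 ng/mL); values are means of 3 mice.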

The target of data set [9] is T2, RAC-alpha serine/threonine-protein kinase. As to the kind of experiment: Induction of AKT degradation in MS21-resistant human PANC-1 cells harboring […] mutant assessed as reduction in total AKT level at 1 uM incubated for 24 hrs by Western blot analysis. The data set is classed as cell-based. Summed up: as §3
Target sequence in this assay (P31749 whole entry): as above
The target is the same in data set [10]. As to the kind of experiment: Induction of AKT degradation in MS21-resistant human HT-29 cells harboring BRAF/PI3KA mutant assessed as reduction in total AKT level at 1 uM incubated for 24 hrs by Western blot analysis. It counts as cell-based. Put shortly:
as §3
Target sequence in this assay (P31749 whole entry): as above

For data set [11], the system named is SW-620. As to the kind of experiment: Induction of apoptosis in human SW620 cells harboring KRAS mutant assessed as cell death at 5 uM measured upto 72 hrs. The data set is classed as functional, cell-based. Summed up:
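SW620 cells given 5 μM compound or DMSO; percent cell death followed with DRAQ7 at 0, 24, 36, 48 and 72 h. Standard errors taken from three independent experiments.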

In data set [12] the target is T1, RAC-beta serine/threonine-protein kinase. As to the kind of experiment: Induction of AKT2 degradation in human SW620 cells at 0.01 to 10 uM incubated for 24 hrs by Western blot analysis. The data set is classed as cell-based. The conditions noted are these: dose 0.01-10 µM.
The nature of data set [13]: Tmax in Swiss albino mouse at 75 mg/kg, ip administered as single dose and measured for 12 hrs by LC-MS/MS analysis. The data set is classed as ADME, organism-based. The conditions noted are these: in vivo. Summed up: as §4
Data set [14] deals with T2, RAC-alpha serine/threonine-protein kinase. As to the kind of experiment: Induction of AKT degradation in human SW620 cells assessed as reduction in total AKT level at 1 uM measured after 18 hrs by TMT-MS analysis. It counts as cell-based. Put shortly:
as §1

For data set [15], the system named is PC-3. As to the kind of experiment: Inhibition of colony formation in human PC-3 cells at 0.1 to 10 uM incubated for 2 weeks with media replacement for every 2 days by crystal violet staining based analysis. It counts as functional, cell-based. The conditions noted are these: dose 0.1-10 µM. Summed up: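 PC3 cells kept 14 days with compound; compound-containing medium replenished every two days. Viable cells stained with 0.5% crystal violet.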

The target of data set [16] is RAC-gamma serine/threonine-protein kinase (Homo sapiens, UniProt Q9Y243). As to the kind of experiment: Inhibition of AKT3 (unknown origin) preincubated for 20 mins followed by [33P]-ATP addition measured after 120 mins by hotspot kinase assay.
The target of data set [17] is T2, RAC-alpha serine/threonine-protein kinase. As to the kind of experiment: Induction of AKT degradation in MS-21 resistant human MIA PaCa-2 cells harboring KRAS-mutant assessed as reduction in total Akt level at 1 uM incubated for 24 hrs by Western blot analysis. It counts as cell-based.
Data set [18] shares this target. As to the kind of experiment: Induction of AKT degradation in MS21-resistant human SW620 cells harboring KRAS/BRAF mutant assessed as reduction in total AKT level at 1 uM measured after 12 hrs by Western blot analysis relative to control. The data set is classed as cell-based. Details: scale not given: the % may be the effect or the level left. Put shortly:
(§5)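 SW620 time course: cells given 1 μM compound, with lysates harvested at several time points up to 24 h. Total AKT probed by western blot with β-actin as loading control.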

The target is the same in data set [19]. As to the kind of experiment: Induction of AKT degradation in MS21-resistant human COLO 205 cells harboring BRAF mutant assessed as reduction in total AKT level at 1 uM incubated for 24 hrs by Western blot analysis. It counts as cell-based. Summed up: as §3
Data set [20] has as its target T1, RAC-beta serine/threonine-protein kinase. As to the kind of experiment: Inhibition of AKT2 (unknown origin) preincubated for 20 mins followed by [33P]-ATP addition measured after 120 mins by hotspot kinase assay.
The subject of data set [21] is SW-620. As to the kind of experiment: Antiproliferative activity against human SW620 cells harboring KRAS mutant assessed as inhibition of cell growth incubated for 5 days by IncuCyte live-cell imaging analysis. It counts as functional, cell-based. The note with it: SW-620, 120 h.
The target of data set [22] is T2, RAC-alpha serine/threonine-protein kinase. As to the kind of experiment: Induction of AKT degradation in MS21-resistant human PANC-1 cells harboring […] mutant assessed as reduction in total AKT level incubated for 24 hrs by Western blot analysis. It counts as cell-based. The note with it: dose 0.01-10 µM, DDE = dose-dependent effect. Summed up:
as §2

The target is the same in data set [23]. As to the kind of experiment: Inhibition of AKT1 (unknown origin) preincubated for 20 mins followed by [33P]-ATP addition measured after 120 mins by hotspot kinase assay.
The target is the same in data set [24]. As to the kind of experiment: Induction of AKT degradation in MS21-resistant human SK-MEL-239 cells harboring BRAF mutant assessed as reduction in total AKT level at 1 uM incubated for 24 hrs by Western blot analysis. It counts as cell-based. Summed up:
as §3

The target is the same in data set [25]. As to the kind of experiment: Induction of AKT degradation in MS21-resistant human SW620 cells harboring KRAS/BRAF mutant assessed as reduction in total AKT level incubated for 24 hrs by Western blot analysis. The data set is classed as cell-based. Summed up:
as §2
Target sequence in this assay (P31749 whole entry, looked up, change not shown): as the sequence (P31749 whole entry) above

Data set [26] in a line: Cmax in Swiss albino mouse at 75 mg/kg, ip administered as single dose and measured for 12 hrs by LC-MS/MS analysis. The data set is classed as ADME, organism-based. Details: dose 75 mg/kg, time 12 hrs, route ip. The note with it: in vivo. Summed up: as §4
For data set [27], the target named is T2, RAC-alpha serine/threonine-protein kinase. As to the kind of experiment: Induction of AKT degradation in MS21-resistant human SW620 cells harboring KRAS/BRAF mutant assessed as reduction in total AKT level at 1 uM by Western blot analysis. The data set is classed as cell-based. The note with it: time 1-24 hrs, TDE = time-dependent effect. Put shortly:
as §5

Data set [28] has as its target von Hippel-Lindau disease tumor suppressor/RAC-alpha serine/threonine-protein kinase (Homo sapiens) (UniProt P31749+P40337). As to the kind of experiment: Protac activity at VHL/AKT in human PC-3 cells assessed as reduction in total Akt level at 1 uM incubated for 24 hrs by Western blot analysis. It counts as cell-based. Put shortly: as §3

T1 sequence (P31751 whole entry): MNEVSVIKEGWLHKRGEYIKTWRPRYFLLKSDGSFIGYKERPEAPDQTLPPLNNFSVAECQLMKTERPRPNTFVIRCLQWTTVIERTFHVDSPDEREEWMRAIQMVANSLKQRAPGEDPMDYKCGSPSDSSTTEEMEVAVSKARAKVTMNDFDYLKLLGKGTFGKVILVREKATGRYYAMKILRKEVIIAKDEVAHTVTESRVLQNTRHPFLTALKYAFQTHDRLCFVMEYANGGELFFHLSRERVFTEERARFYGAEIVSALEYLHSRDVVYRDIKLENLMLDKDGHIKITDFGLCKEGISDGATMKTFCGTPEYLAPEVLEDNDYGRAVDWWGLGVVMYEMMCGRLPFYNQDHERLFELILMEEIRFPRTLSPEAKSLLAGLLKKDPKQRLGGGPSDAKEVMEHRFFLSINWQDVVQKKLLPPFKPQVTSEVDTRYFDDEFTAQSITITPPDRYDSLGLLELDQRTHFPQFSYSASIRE
Chain of RAC-gamma serine/threonine-protein kinase (Q9Y243 whole entry): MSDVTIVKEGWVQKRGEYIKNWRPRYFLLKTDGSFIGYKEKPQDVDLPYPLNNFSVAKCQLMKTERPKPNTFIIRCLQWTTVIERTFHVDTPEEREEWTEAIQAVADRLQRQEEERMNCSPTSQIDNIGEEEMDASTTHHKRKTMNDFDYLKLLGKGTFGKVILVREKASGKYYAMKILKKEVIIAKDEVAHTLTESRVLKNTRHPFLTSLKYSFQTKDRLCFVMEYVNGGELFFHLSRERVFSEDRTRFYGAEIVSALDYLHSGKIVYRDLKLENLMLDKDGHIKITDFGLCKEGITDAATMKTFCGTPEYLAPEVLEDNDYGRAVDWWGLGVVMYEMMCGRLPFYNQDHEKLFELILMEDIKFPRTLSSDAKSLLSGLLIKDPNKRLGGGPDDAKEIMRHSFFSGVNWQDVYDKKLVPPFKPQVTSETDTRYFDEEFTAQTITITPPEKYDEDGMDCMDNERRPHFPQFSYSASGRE
Chain of von Hippel-Lindau disease tumor suppressor/RAC-alpha serine/threonine-protein kinase (Homo sapiens) (P31749 whole entry, looked up): as the sequence (P31749 whole entry) above
Chain of von Hippel-Lindau disease tumor suppressor/RAC-alpha serine/threonine-protein kinase (Homo sapiens) (P40337 whole entry, looked up): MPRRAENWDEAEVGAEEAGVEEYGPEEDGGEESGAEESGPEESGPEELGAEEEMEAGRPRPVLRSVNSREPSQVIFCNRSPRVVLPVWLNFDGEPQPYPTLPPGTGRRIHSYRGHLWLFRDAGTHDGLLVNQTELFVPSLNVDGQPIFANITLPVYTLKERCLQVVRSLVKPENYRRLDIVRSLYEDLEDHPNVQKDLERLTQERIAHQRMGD

Usually Tmax stands for the time from dosing to the highest level. The IC50 is the concentration needed to halve the response being measured. A word on the GI50: it is the concentration that inhibits growth by half. By EC50 is commonly meant the concentration giving half of the maximal effect. As a reminder, the Cmax is the highest concentration seen after dosing. On to `Cc1ncsc1-c1ccc([C@H](C)NC(=O)[C@@H]2C[C@@H](O)CN2C(=O)[C@@H](NC(=O)CCCCCCCCCCNC(=O)CCc2cccc(-c3ccc4nc(-c5cccnc5N)n(-c5ccc(C6(N)CCC6)cc5)c4n3)c2)C(C)(C)C)cc1`, for which the outcome in [1], in [4], in data set [7], in data set [9], in [10] and in data set [11] was Active. For the same molecule, the outcome in [12], in [14], in data set [17], in [19] and in [24] was Active. Besides, the Activity is 100% in [2]; 100% in [5]; “Non-Toxic” in [6]; 100% in data set [18]; “Dde” in data set [22]; “Tde” in data set [27]. The inhibition entry in data set [3] and in data set [15] was “Active” in each case. Moreover, the concentration at 12 h in [8] was greater than 100 nM. In [13], the Tmax is 30 min. Besides, the IC50 in data set [16] was determined as 544 nM; in [20], 90 nM; in [23] it was 798 nM. Further, the GI50 in data set [21] (time 5 day) was determined as 3100 nM. For the same molecule, the EC50 in data set [25] came to 23 nM. Also, in [26], the Cmax was 1000 nM.
As for `Cc1ncsc1-c1ccc([C@H](C)NC(=O)[C@H]2C[C@H](OCc3ccccc3)CN2C(=O)[C@@H](NC(=O)CCCCCCCCCCNC(=O)CCc2cccc(-c3ccc4nc(-c5cccnc5N)n(-c5ccc(C6(N)CCC6)cc5)c4n3)c2)C(C)(C)C)cc1`, the half-maximal inhibitory concentration (IC50) in data set [16] was 1800 nM; in data set [20], 558 nM; in data set [21] it was greater than 10000 nM; in data set [23] it was 1200 nM.
`Cc1ncsc1-c1ccc([C@H](C)NC(=O)[C@H]2C[C@H](O)CN2C(=O)[C@@H](NC(=O)CCCCCCCCCCNC(=O)CCc2cccc(-c3ccc4nc(-c5cccnc5N)n(-c5ccc(C6(N)CCC6)cc5)c4n3)c2)C(C)(C)C)cc1`: the figures for the IC50 in [16], in [20] and in data set [23] were 407 nM, 86 nM and 684 nM, respectively.
For `Cc1ncsc1-c1ccc(CNC(=O)[C@@H]2C[C@@H](O)CN2C(=O)[C@@H](NC(=O)CCCCCCCCC(=O)NCCc2cccc(-c3ccc4nc(-c5cccnc5N)n(-c5ccc(C6(N)CCC6)cc5)c4n3)c2)C(C)(C)C)cc1`, the inhibition result in [15] was “Active”. Also, the result in data set [28] was Active.
